ChEMBL document CHEMBL1123415, “Benzo[a]carbazole derivatives. Synthesis, estrogen receptor binding affinities, and mammary tumor inhibiting activity” (1986)
Several values for one entry are separate records, joined by “and”; a condition that tells them apart may be missing. Equal values may be shown once.

Assays:
Rattus norvegicus [1] = organism: Rattus norvegicus; assay: Partial remission of DMBA-induced mammary tumors in rats at 3 mg dose; assay type: functional
Outline: (§1)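 Female Sprague–Dawley rats given a single 20 mg DMBA dose by gavage in 1 mL olive oil at 50 days old. Randomized once tumor area per animal exceeded 140 mm². Compound given sc in olive oil (1 mL/kg), dose per kg, once daily Monday–Thursday, double dose Friday. Tumor area from caliper measurement of two perpendicular axes, twice weekly. Significance by Wilcoxon–Mann–Whitney U test.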

MCF7 [2] = assay: Inhibition of [3H]thymidine incorporation into hormone sensitive MCF-7 human breast cancer cells at 10e-6 M; assay type: functional
Outline: (§2)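 MCF-7 cells kept two weeks in medium with 5% charcoal-treated calf serum, 37 °C, 5% CO₂. About 2×10⁴ cells per well; compound added next day in 0.1% ethanol, ethanol-only controls, medium changed on day 4. Cells counted on day 7 by Coulter counter; [³H]thymidine 1 μCi/well for 2 h. Mean of six dishes.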

MCF7 [3] = assay: Percentage cell number change as treated/control in hormone sensitive MCF-7 cell proliferation assay at 10e-6 M or 10e-5 M; assay type: functional, Homo sapiens; outline: as §2
Rattus norvegicus [4] = organism: Rattus norvegicus; assay: Initial tumor number in DMBA-induced tumor bearing rats at 3 mg dose (experiment-1); assay type: functional; outline: as §1
MCF7 [5] = assay: Percentage [3H]thymidine incorporation treated/control in hormone sensitive MCF-7 cell proliferation assay at 10e-5 M or 10e-6 M; assay type: functional, Homo sapiens; outline: as §2
Rattus norvegicus [6] = organism: Rattus norvegicus; assay: (§3) Change in DMBA-induced mammary tumor area in rats after 28 day therapy at 3 mg dose (experiment-1); assay type: functional; outline: as §1
Rattus norvegicus [7] = organism: Rattus norvegicus; assay: Final tumor number in DMBA-induced tumor bearing rats at 3 mg dose (experiment-1); assay type: functional; outline: as §1
MCF7 [8] = assay: Inhibition of [3H]thymidine incorporation into hormone sensitive MCF-7 human breast cancer cells at 10e-5 M; assay type: functional; outline: as §2
Rattus norvegicus [9] = organism: Rattus norvegicus; assay: Percentage static unchanged DMBA-induced mammary tumors in rats at 3 mg dose (experiment-1); assay type: functional; outline: as §1
Rattus norvegicus [10] = organism: Rattus norvegicus; assay: Complete remission of DMBA-induced mammary tumors in rats at 3 mg dose; assay type: functional; outline: as §1
MCF7 [11] = assay: Reduction of cell number of hormone sensitive MCF-7 human breast cancer cells at 10e-6 M
MCF7 [12] = assay: Reduction of cell number of hormone sensitive MCF-7 human breast cancer cells at 10e-5 M
Rattus norvegicus [13] = organism: Rattus norvegicus; assay: Percentage progressive DMBA-induced mammary tumors in rats at 3 mg dose (experiment-1); assay type: functional; outline: as §1
Rattus norvegicus [14] = organism: Rattus norvegicus; assay: as §3; assay type: functional; outline: as §1; remark: listed apart in the source
Rattus norvegicus [15] = organism: Rattus norvegicus; assay: Complete remission of DMBA-induced mammary tumors in rats at 1 mg dose; assay type: functional; outline: as §1
Rattus norvegicus [16] = organism: Rattus norvegicus; assay: Initial tumor number in DMBA-induced tumor bearing rats at 4 mg dose (experiment-1); assay type: functional; outline: as §1
Rattus norvegicus [17] = organism: Rattus norvegicus; assay: Initial tumor number in DMBA-induced tumor bearing rats at 1 mg dose (experiment-1); assay type: functional; outline: as §1
Rattus norvegicus [18] = organism: Rattus norvegicus; assay: Percentage progressive DMBA-induced mammary tumors in rats at 1 mg dose (experiment-1); assay type: functional; outline: as §1
Rattus norvegicus [19] = organism: Rattus norvegicus; assay: Final tumor number in DMBA-induced tumor bearing rats at 1 mg dose (experiment-1); assay type: functional; outline: as §1
[20] = biological target: T1, Estrogen receptor (Mus musculus) (UniProt O08537+P19785); assay: Uterotrophic activity in mice as uterus dry weight (mg)/body weight (g) *100 at 25 ug; assay type: functional, tissue-based
Outline: (§4)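 Immature 19-day-old female NMRI mice, 10 per group. Compound in olive oil injected sc on 3 consecutive days, dose per animal; vehicle-only controls, estrone as reference. Killed 24 h after last injection. Uteri fixed in Bouin solution, dried at 100 °C for 24 h. Value = uterine dry weight (mg)/body weight (g) ×100, mean of 10 animals ± SD.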

Rattus norvegicus [21] = organism: Rattus norvegicus; assay: Percentage static unchanged DMBA-induced mammary tumors in rats at 4 mg dose (experiment-1); assay type: functional; outline: as §1
Rattus norvegicus [22] = organism: Rattus norvegicus; assay: Change in DMBA-induced mammary tumor area in rats after 28 day therapy at 4 mg dose (experiment-1); assay type: functional; outline: as §1
Rattus norvegicus [23] = organism: Rattus norvegicus; assay: Percentage static unchanged DMBA-induced mammary tumors in rats at 1 mg dose (experiment-1); assay type: functional; outline: as §1
Rattus norvegicus [24] = organism: Rattus norvegicus; assay: Complete remission of DMBA-induced mammary tumors in rats at 4 mg dose; assay type: functional; outline: as §1
Rattus norvegicus [25] = organism: Rattus norvegicus; assay: Partial remission of DMBA-induced mammary tumors in rats at 4 mg dose; assay type: functional; outline: as §1
Rattus norvegicus [26] = organism: Rattus norvegicus; assay: Change in DMBA-induced mammary tumor area in rats after 28 day therapy at 1 mg dose (experiment-1); assay type: functional; outline: as §1
Rattus norvegicus [27] = organism: Rattus norvegicus; assay: Final tumor number in DMBA-induced tumor bearing rats at 4 mg dose (experiment-1); assay type: functional; outline: as §1
Rattus norvegicus [28] = organism: Rattus norvegicus; assay: Partial remission of DMBA-induced mammary tumors in rats at 1 mg dose; assay type: functional; outline: as §1
[29] = biological target: T1, Estrogen receptor (Mus musculus); assay: Uterotrophic activity in mice as uterus dry weight (mg)/body weight (g) *100 at 1 ug; assay type: functional, tissue-based; outline: as §4
[30] = biological target: T1, Estrogen receptor (Mus musculus); assay: Uterotrophic activity in mice as uterus dry weight (mg)/body weight (g) *100 at 0.2 ug; assay type: functional, tissue-based; outline: as §4
[31] = biological target: T1, Estrogen receptor (Mus musculus); assay: Uterotrophic activity in mice as uterus dry weight (mg)/body weight (g) *100 at 5 ug; assay type: functional, tissue-based; outline: as §4
Rattus norvegicus [32] = organism: Rattus norvegicus; assay: Percentage progressive DMBA-induced mammary tumors in rats at 4 mg dose (experiment-1); assay type: functional; outline: as §1
[33] = biological target: T1, Estrogen receptor (Mus musculus); assay: Uterotrophic activity in mice as uterus dry weight (mg)/body weight (g) *100 at 125 ug; assay type: functional, tissue-based; outline: as §4
[34] = biological target: Estrogen receptor (Bos taurus) (UniProt Q9XSB5+P49884); assay: Evaluated for relative binding affinity (RBA) for calf uterine estrogen receptor; assay type: protein assay
Outline: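 Calf uterine cytosol (105000g supernatant; final protein 3 mg/mL) in Tris-EDTA-azide buffer pH 7.5. Incubated with 5 nM [³H]estradiol and competitor (10⁻⁹–10⁻⁴ M) for 18 h at 4 °C. Free ligand removed with dextran-coated charcoal, bound counted by scintillation. Nonspecific binding measured with 5 μM estradiol. RBA = estradiol/competitor molar ratio at 50% displacement ×100.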

Rattus norvegicus [35] = organism: Rattus norvegicus; assay: Initial tumor number in DMBA-induced tumor bearing rats at 4 mg dose (experiment-2); assay type: functional; outline: as §1
Rattus norvegicus [36] = organism: Rattus norvegicus; assay: (§5) Change in DMBA-induced mammary tumor area in rats after 28 day therapy at 4 mg dose (experiment-2); assay type: functional; outline: as §1
Rattus norvegicus [37] = organism: Rattus norvegicus; assay: Final tumor number in DMBA-induced tumor bearing rats at 4 mg dose (experiment-2); assay type: functional; outline: as §1
Rattus norvegicus [38] = organism: Rattus norvegicus; assay: Change in DMBA-induced tumor area in rats after 28 day therapy at 1 mg dose (experiment-1); assay type: functional; outline: as §1
Rattus norvegicus [39] = organism: Rattus norvegicus; assay: as §5; assay type: functional; outline: as §1; remark: listed apart in the source
[40] = biological target: T1, Estrogen receptor (Mus musculus); conditions: Uterus
[41] = biological target: T1, Estrogen receptor (Mus musculus); conditions: Uterus; remark: listed apart in the source
[42] = biological target: T1, Estrogen receptor (Mus musculus); conditions: Uterus; remark: listed apart in the source
[43] = biological target: T1, Estrogen receptor (Mus musculus); conditions: Uterus; remark: listed apart in the source

T1 sequence (O08537 whole entry, looked up): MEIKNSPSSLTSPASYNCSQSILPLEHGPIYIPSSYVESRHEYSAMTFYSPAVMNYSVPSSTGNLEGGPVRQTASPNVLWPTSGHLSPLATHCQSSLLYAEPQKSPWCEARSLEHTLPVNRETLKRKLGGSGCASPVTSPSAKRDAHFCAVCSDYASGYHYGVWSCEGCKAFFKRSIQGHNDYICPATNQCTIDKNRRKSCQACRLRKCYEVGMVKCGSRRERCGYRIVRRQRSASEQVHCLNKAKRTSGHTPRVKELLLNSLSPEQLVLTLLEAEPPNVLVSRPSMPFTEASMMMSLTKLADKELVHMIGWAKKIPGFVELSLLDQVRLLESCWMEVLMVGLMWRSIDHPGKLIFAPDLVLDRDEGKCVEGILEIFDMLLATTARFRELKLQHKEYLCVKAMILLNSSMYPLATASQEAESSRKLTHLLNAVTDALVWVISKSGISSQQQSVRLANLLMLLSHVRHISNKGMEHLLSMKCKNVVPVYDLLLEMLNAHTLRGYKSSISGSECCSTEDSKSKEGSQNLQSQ
T1 sequence (P19785 whole entry, looked up): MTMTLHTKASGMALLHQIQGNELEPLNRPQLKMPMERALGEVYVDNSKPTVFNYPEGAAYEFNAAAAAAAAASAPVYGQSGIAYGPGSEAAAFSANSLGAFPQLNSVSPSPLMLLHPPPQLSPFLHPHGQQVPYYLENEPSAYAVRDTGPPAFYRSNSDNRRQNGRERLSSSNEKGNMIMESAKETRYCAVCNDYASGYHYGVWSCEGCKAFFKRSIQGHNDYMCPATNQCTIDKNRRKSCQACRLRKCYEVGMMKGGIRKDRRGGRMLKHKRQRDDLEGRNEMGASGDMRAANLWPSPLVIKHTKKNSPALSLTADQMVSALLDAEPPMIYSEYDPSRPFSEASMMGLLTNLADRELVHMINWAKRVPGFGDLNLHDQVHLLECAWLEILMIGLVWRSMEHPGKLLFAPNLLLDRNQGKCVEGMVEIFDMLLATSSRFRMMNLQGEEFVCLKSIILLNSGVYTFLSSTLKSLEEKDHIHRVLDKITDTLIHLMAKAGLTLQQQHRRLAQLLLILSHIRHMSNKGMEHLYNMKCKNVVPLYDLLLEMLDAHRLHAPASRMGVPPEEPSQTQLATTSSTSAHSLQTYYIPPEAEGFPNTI

For `CC/C(=C(\c1ccccc1)c1ccc(OCCN(C)C)cc1)c1ccccc1` [TAMOXIFEN], the Effect (Rattus norvegicus [1]) was 7%, the Activity (MCF7 [2]) was 1850 and the T/C (MCF7 [3]) was 2% and 12%. For the same compound, the No. of tumors (Rattus norvegicus [4]) was 31, the T/C (MCF7 [5]) was 0% and 6% and the “Change in tumor area” value (Rattus norvegicus [6]) was -57%. The “No. of new tumors” value (Rattus norvegicus [7]) was 24, the Activity (MCF7 [8]) was 80 and the Effect (Rattus norvegicus [9]) was 27%. For the same compound, the Effect (Rattus norvegicus [10]) was 22%, the cell number (MCF7 [11]) was 4800 and the cell number (MCF7 [12]) was 2000. The Effect (Rattus norvegicus [13]) was 44% and the “Change in tumor area” value (Rattus norvegicus [14]) was 136%.
`CCn1c2c(c3cc(OC(C)=O)ccc31)CCc1cc(OC(C)=O)ccc1-2` gave an Effect (Rattus norvegicus [15]) of 9%, a No. of tumors (Rattus norvegicus [16]) of 24 and a No. of tumors (Rattus norvegicus [17]) of 22. The Effect (Rattus norvegicus [18]) was 49%, the “No. of new tumors” value (Rattus norvegicus [19]) was 21 and the Effect [20] was 23.6. The Effect (Rattus norvegicus [21]) was 23%, the “Change in tumor area” value (Rattus norvegicus [22]) was 230% and the Effect (Rattus norvegicus [23]) was 35%. The Effect (Rattus norvegicus [24]) was 10%, the Effect (Rattus norvegicus [25]) was 6% and the “Change in tumor area” value (Rattus norvegicus [26]) was 179%. For the same compound, the “No. of new tumors” value (Rattus norvegicus [27]) was 24, the Effect (Rattus norvegicus [28]) was 7% and the Effect [29] was 19.6. The Effect [30] was 15.3, the Effect [31] was 18.4 and the Effect (Rattus norvegicus [32]) was 61%. For the same compound, the Effect [33] was 25.4.
`CCCCn1c2c(c3ccc(O)cc31)CCc1cc(O)ccc1-2` gave a relative binding affinity (RBA) [34] of 9.5.
For `CCn1c2ccccc2c2ccc3cc(O)ccc3c21`, the relative binding affinity (RBA) [34] was 0.33.
`Cn1c2cc(O)ccc2c2ccc3cc(O)ccc3c21` gave a relative binding affinity (RBA) [34] of 9.5.
For `CCn1c2cc(OC(C)=O)ccc2c2ccc3cc(OC(C)=O)ccc3c21`, the Effect [20] was 38.7, the Effect [29] was 28.5 and the Effect [30] was 21.6. The Effect [31] was 38.5 and the Effect [33] was 46.
`CCn1c2cc(O)ccc2c2ccc3c(O)cccc3c21` showed a relative binding affinity (RBA) [34] of 0.65.
With `CCCn1c2c(c3ccc(O)cc31)CCc1cc(O)ccc1-2` the relative binding affinity (RBA) [34] was 38.
`CCn1c2c(c3cc(O)ccc31)CCc1cc(O)ccc1-2` showed an Activity (MCF7 [2]) of 25840, an Activity (MCF7 [8]) of 760 and a cell number (MCF7 [11]) of 28200. The cell number (MCF7 [12]) was 4600 and the relative binding affinity (RBA) [34] was 13.
Work on `CCn1c2cc(O)ccc2c2ccc3ccc(O)cc3c21` yielded a relative binding affinity (RBA) [34] of 3.6.
`CCn1c2ccc(OC(C)=O)cc2c2ccc3cc(OC(C)=O)ccc3c21` was tested, and the No. of tumors (Rattus norvegicus [35]) was 23, the “Change of tumor area” value (Rattus norvegicus [36]) was 111% and the Effect (Rattus norvegicus [15]) was 3%. For the same compound, the No. of tumors (Rattus norvegicus [17]) was 22, the Effect (Rattus norvegicus [18]) was 70% and the “No. of new tumors” value (Rattus norvegicus [19]) was 41. The Effect [20] was 15.1, the Effect (Rattus norvegicus [21]) was 25% and the “No. of new tumors” value (Rattus norvegicus [37]) was 45. For the same compound, the Effect (Rattus norvegicus [23]) was 19%, the Effect (Rattus norvegicus [24]) was 6% and the Effect (Rattus norvegicus [25]) was 10%. For the same compound, the Effect (Rattus norvegicus [28]) was 8%, the Median (Rattus norvegicus [38]) was 493% and the Range (Rattus norvegicus [38]) was -29%. For the same compound, the “Change of tumor area” value (Rattus norvegicus [39]) was 561%, the Effect [29] was 13.7 and the Effect [30] was 12. It also gave an Effect [31] of 14.4, an Effect (Rattus norvegicus [32]) of 59% and an Effect [33] of 18.1.
For `CCn1c2c(c3ccc(O)cc31)CCc1ccccc1-2`, the relative binding affinity (RBA) [34] was 0.8.
`CCn1c2c(c3cc(O)ccc31)CCc1c(O)cccc1-2` gave a relative binding affinity (RBA) [34] of 1.9.
For `CCn1c2ccc(O)cc2c2ccc3ccc(O)cc3c21`, the relative binding affinity (RBA) [34] was 0.08.
`C[C@]12CC[C@@H]3c4ccc(O)cc4CC[C@H]3[C@@H]1CCC2=O` showed an Effect [40] of 46.9, an Effect [41] of 48.6 and an Effect [42] of 46.9. It also gave an Effect [43] of 42.5.
